pEC50, pIC50: −log10 of the molar value.
What was measured:
C2C12 [1] = test: Increase in glucose uptake in mouse C2C12 cells incubated for 18 hrs using [3H]-2-deoxy-D-glucose by liquid scintillation counting; format: functional, cell-based; details: for pEC50: Mus musculus, C2C12, read-out: EC50
Procedure, shortened: (§1)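 Differentiated confluent C2C12 myotubes were held 18 h in DMEM with 2% horse serum containing compound (6.25–100 μM; 0.1% DMSO vehicle control). Cells were equilibrated 30 min at 37 °C in Krebs phosphate buffer pH 7.4 with 5 mM glucose, rinsed glucose-free, then given 10 μM 2-deoxy-D-glucose plus 1 μCi/mL [3H]-2-deoxyglucose for 10 min at 37 °C. Cells were lysed in 0.1 M NaOH and counted by scintillation.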

[2] = target: T1, Glucose-6-phosphatase catalytic subunit 1 (Rattus norvegicus, UniProt P43428); test: Inhibition of glucose-6-phosphatase enzymatic activity in rat […] cells using G6P substrate incubated for 18 hrs by colorimetric assay; format: cell-based
T1 sequence (P43428 whole entry): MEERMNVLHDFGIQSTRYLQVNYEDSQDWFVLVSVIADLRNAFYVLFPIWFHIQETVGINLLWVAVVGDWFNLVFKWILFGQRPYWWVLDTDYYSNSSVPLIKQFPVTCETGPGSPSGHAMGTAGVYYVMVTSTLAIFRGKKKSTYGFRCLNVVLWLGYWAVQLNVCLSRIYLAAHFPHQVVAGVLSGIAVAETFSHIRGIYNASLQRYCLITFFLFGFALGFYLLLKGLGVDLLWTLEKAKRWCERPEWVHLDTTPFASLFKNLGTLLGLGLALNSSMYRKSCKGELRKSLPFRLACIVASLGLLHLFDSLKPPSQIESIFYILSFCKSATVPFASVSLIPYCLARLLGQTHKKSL
Procedure, shortened: (§2)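 H4IIE rat hepatoma cells at 90% confluence were treated 18 h with compound (1–100 μM; 0.1% DMSO control, 100 nM insulin reference). Cells were lysed in 15 mM phosphate buffer pH 6.5 with 0.05% Triton and 1.3 mM phenol, and lysate was incubated with 200 mM glucose-6-phosphate for 40 min at 37 °C. Glucose formed was read by glucose oxidase colorimetry at 505 nm and normalised to protein.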

[3] = target: T2, Glucose-6-phosphatase catalytic subunit 1 (Rattus norvegicus) (UniProt P43428); test: Inhibition of glucose-6-phosphatase enzymatic activity in rat […] cells at 50 uM using G6P substrate incubated for 18 hrs by colorimetric assay; format: cell-based; procedure, shortened: as §2
T2 sequence (whole entry): T1 sequence (P43428 whole entry)

C2C12 [4] = test: Increase in glucose uptake in mouse C2C12 cells incubated for 18 hrs using [3H]-2-deoxy-D-glucose by liquid scintillation counting relative to DMSO; format: functional; design: concentration or dose not given beside the values; procedure, shortened: as §1

| SMILES | EC50 (C2C12 [1]; c2c12) | pIC50 [2] | inhibition [3] | pEC50 (C2C12 [1]) | Efficacy (C2C12 [4]) |
| --- | --- | --- | --- | --- | --- |
| O=C(/C=C/c1ccc(O)c(O)c1)OC[C@H]1O[C@@H](O[C@@H]2COC(=O)C2)[C@H](O)[C@@H](O)[C@@H]1O | Not Active | 4.86 | 44% | – | – |
| O=c1c(O[C@@H]2O[C@H](CO)[C@H](O)[C@H](O)[C@H]2O)c(-c2ccc(O)c(O)c2)oc2cc(O)cc(O)c12 [HYPEROSIDE] | – | – | – | 4.22 | 211% |
| COC(=O)C1=CO[C@@H](O[C@H]2O[C@H](CO)[C@@H](O)[C@H](O)[C@H]2O)[C@@H]2[C@H](C)O[C@@H](OC)C[C@H]12 | – | – | – | 4.59 | 120% |
| O=C(/C=C/c1ccc(O)c(O)c1)OC[C@H]1O[C@@H](Oc2c(-c3ccc(O)cc3)oc3cc(O)cc(O)c3c2=O)[C@H](O)[C@@H](O)[C@@H]1O | – | – | – | 4.86 | 188% |
| COc1cc(-c2oc3cc(O)cc(O)c3c(=O)c2O[C@@H]2O[C@H](CO)[C@@H](O)[C@H](O)[C@H]2O)ccc1O | – | – | – | 4.73 | 150% |
| O=C1C[C@H](O[C@@H]2O[C@H](CO)[C@@H](O)[C@H](O)[C@H]2O)CO1 [GOODYEROSIDE] | – | 3.41 | 19.6% | 4.59 | 124% |

— ChEMBL document CHEMBL2069228, “Antidiabetic compounds from Sarracenia purpurea used traditionally by the Eeyou Istchee Cree First Nation” (J Nat Prod, 2012)
